Laboratory results from paper PMC9134407 (ACS Omega, 2022).

Legend:
[1] = Cell-Titer Blue cytotoxicity assay; assay type: cell-based; settings: human, HEK293T cells
[2] = target: T1, human FXR (Homo sapiens, UniProt Q96RI1); test: cell-based luciferase reporter assay; settings: for inhibition at 10 µM: HEK-293T
T1 sequence (Q96RI1 1-486): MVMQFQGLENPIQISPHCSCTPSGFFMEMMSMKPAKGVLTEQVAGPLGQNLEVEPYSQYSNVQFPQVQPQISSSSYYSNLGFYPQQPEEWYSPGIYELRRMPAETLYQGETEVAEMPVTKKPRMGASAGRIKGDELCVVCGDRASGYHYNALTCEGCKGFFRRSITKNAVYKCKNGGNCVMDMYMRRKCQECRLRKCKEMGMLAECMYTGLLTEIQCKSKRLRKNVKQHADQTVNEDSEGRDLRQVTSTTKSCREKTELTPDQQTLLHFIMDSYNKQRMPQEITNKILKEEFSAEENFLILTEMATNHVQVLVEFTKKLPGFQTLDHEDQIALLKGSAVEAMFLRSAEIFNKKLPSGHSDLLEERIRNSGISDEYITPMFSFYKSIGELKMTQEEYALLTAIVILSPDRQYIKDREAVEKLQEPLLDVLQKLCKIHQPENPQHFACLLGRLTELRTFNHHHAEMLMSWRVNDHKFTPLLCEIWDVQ
How it was run: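 HEK293T cells transiently cotransfected with a human FXR expression vector and an SHP promoter luciferase reporter (SHP-luc). Transactivation was driven by GW4064 at 10 μM, with or without test compound. FXR-dependent reporter activity was read as luciferase signal.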

[3] = tested on: FXR; settings: read-out: IC50 FXR antagonist; cited from earlier work

Structure (SMILES) | viability at 10 µM [1] | inhibition at 10 µM [2] | viability [1] | IC50 [2] | IC50 [3]
CC(=O)O[C@@H]1CC[C@]2(C)C(=O)[C@H](C3CC[C@H]([C@H](C)CCCC(C)C)[C@@]3(C)CC(=O)O)CC[C@H]2C1 (stereo partly shown) [Compound 3a] | > 100% | 54.7 ± 6.2% | – | – | –
CC(=O)O[C@H]1CC[C@]2(C)C(=O)[C@H](C3CC[C@H]([C@H](C)CCCC(C)C)[C@@]3(C)CC(=O)O)CC[C@H]2C1 (stereo partly shown) [Compound 3b] | > 100% | 24.9 ± 2% | – | – | –
CC(C)CCC[C@@H](C)[C@H]1CCC([C@@H]2CC[C@H]3C[C@H](O)CC[C@]3(C)C2=O)[C@]1(C)CC(=O)O (stereo partly shown) [Compound 4a] | > 100% | 53.1 ± 4.9% | – | – | –
CC(C)CCC[C@@H](C)[C@H]1CCC([C@@H]2CC[C@H]3C[C@@H](O)CC[C@]3(C)C2=O)[C@]1(C)CC(=O)O (stereo partly shown) [Compound 4b] | > 100% | 14.1 ± 4.1% | – | – | –
CC(C)CCC[C@@H](C)[C@H]1CCC([C@@H]2CC[C@H]3C[C@H](O)CC[C@]3(C)C2=O)[C@]1(C)C/C=C/C(=O)O (stereo partly shown) [Compound 7] | > 100% | 76.3 ± 1.9% | – | – | –
CC(C)CCC[C@@H](C)[C@H]1CCC([C@@H]2CC[C@H]3C[C@H](O)CC[C@]3(C)C2=O)[C@]1(C)CCCC(=O)O (stereo partly shown) [Compound 8] | > 100% | 85.8 ± 2.4% | 41.1% | 7.7 µM | –
C[C@H](CCC(=O)NCC(=O)O)[C@H]1CC[C@H]2[C@@H]3[C@@H](O)C[C@@H]4C[C@H](O)CC[C@]4(C)[C@H]3CC[C@]12C [GUDCA, glycoursodeoxycholic acid] | – | – | – | – | 77.2 µM
C[C@H](CCC(=O)O)[C@H]1CC[C@H]2[C@@H]3[C@H](O)[C@H](O)[C@@H]4C[C@H](O)CC[C@]4(C)[C@H]3CC[C@]12C [HCA, hyocholic acid, reference compound] | – | – | > 100% | 27.3 µM | 70.1 µM
C[C@H](CCC(=O)NCCS(=O)(=O)O)[C@H]1CC[C@H]2[C@@H]3[C@@H](O)C[C@@H]4C[C@H](O)CC[C@]4(C)[C@H]3CC[C@]12C [TUDCA, tauroursodeoxycholic acid] | – | – | – | – | 75.1 µM
